The source made the active and inactive calls. The calls are words filed in the database; no cut-off is given here.

In data set [1] the test system is T98G. As to the kind of experiment: Antiproliferative activity against human T98G cells overexpressing AR assessed as reduction in cell viability incubated for 48 hrs by MTT assay. Format: functional, cell-based. The method in brief: (§1)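 MTT assay; 3000 cells/well in RPMI 1640 or DMEM with 10% FBS, seeded 24 h, then exposed 48 h to a range of concentrations in DMSO (final ≤0.1%); vehicle controls. MTT 1 mg/mL for 2 h at 37 °C, dye dissolved in DMSO, absorbance 570 nm; eight replicates; IC50 by nonlinear regression.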

The next data set has as its system A 172. Put plainly: Antiproliferative activity against human A 172 cells assessed as reduction in cell viability incubated for 48 hrs by MTT assay. Format: functional, cell-based. Particulars: A 172, 48 h. The essentials: as §1
(Tetrazolium assays rely on reduction of a dye to a coloured formazan, in cell work by metabolically active cells.)

Data set [2] can be described thus: Toxicity in CD1 mouse assessed as decrease in body weight at 80 mg/kg/day, ip administered thrice weekly and measured at day 10. Format: organism-based. Conditions: in vivo, 72 h, time 3 day. The method in brief:
(§2)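 Male CD-1 mice, four per group, given 80 mg/kg in PBS IP three times weekly; vehicle DMSO. Mice were euthanized when toxicity signs appeared, otherwise at day 10. Body weight was recorded at first and last dosing days. Non-fasted cardiac blood was taken after euthanasia for an automated hematology analyzer.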

Data set [3] is described as follows: Toxicity in CD1 mouse assessed as decrease in body weight at 80 mg/kg/day, ip administered thrice weekly and observed at day 5 to 7. Particulars: in vivo, 72 h, time 3 day. Format: organism-based. The method in brief:
as §2

In data set [4] the target is Heat shock protein beta-1 (Homo sapiens) (UniProt P04792). Put plainly: Inhibition of HSP27 (unknown origin) chaperone activity assessed as increase in DTT-induced insulin aggregation at 10 uM incubated for 5 mins in absence of alpha-crystallin followed by addition of DTT and measured for 2 hrs for every 3 mins by microplate reader analysis. Conditions: time 125.0 min. The essentials:
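Insulin aggregation assay in PBS at 10 μM, 0.1% DMSO. Insulin stock 1 mg/mL with or without α-crystallin stock 5 mg/mL was preincubated 5 min at 37 °C. Aggregation was started with DTT (1 M stock). A400 was read every 3 min for 2 h; three independent experiments, each in triplicate.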

For a further data set, the species on record is Bos taurus. Put plainly: Inhibition of bovine brain tubulin polymerization measured every 1 min for 45 mins in presence of GTP by microplate reader analysis. Conditions: dose 1-1000 nM. The method in brief: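 MAP-rich bovine brain tubulin, 2 mg/mL, in 80 mM PIPES pH 6.9, 2 mM MgCl2, 0.5 mM EGTA, 5% glycerol with a range of concentrations in DMSO at 37 °C. Polymerization was started with GTP (100 mM stock, 1 μL). A340 was read each minute for 45 min; three independent experiments, analysed at end reading.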

Data set [5] concerns T98G. As to the kind of experiment: Downregulation of PSA mRNA expression in human T98G cells at 25 nM incubated for 12 hrs by qRT-PCR analysis. Format: functional, cell-based. The method in brief: (§3)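 T98G and U87 cells, 2 × 10^5 per well, adhered overnight and were treated at 25 nM for 12 h. RNA was extracted with RiboZol and DNase I-treated. AR, PSA and NKX3.1 were measured by real-time PCR, normalized to 18S by 2−ΔΔCt, three replicates per cDNA.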
On the technique in general: Quantitative PCR measures a nucleic acid by following its amplification.

Data set [6] has as its system T98G. Put plainly: Downregulation of NKX3.1 mRNA expression in human T98G cells at 25 nM incubated for 12 hrs by qRT-PCR analysis. Format: functional, cell-based. The method in brief:
as §3

The next data set deals with U-87MG ATCC. Put plainly: Downregulation of NKX3.1 mRNA expression in human U87 cells at 25 nM incubated for 12 hrs by qRT-PCR analysis. Format: functional, cell-based. The method in brief:
as §3

The target in data set [7] is T1, Androgen receptor (Homo sapiens) (UniProt P10275).
T1 sequence (whole entry): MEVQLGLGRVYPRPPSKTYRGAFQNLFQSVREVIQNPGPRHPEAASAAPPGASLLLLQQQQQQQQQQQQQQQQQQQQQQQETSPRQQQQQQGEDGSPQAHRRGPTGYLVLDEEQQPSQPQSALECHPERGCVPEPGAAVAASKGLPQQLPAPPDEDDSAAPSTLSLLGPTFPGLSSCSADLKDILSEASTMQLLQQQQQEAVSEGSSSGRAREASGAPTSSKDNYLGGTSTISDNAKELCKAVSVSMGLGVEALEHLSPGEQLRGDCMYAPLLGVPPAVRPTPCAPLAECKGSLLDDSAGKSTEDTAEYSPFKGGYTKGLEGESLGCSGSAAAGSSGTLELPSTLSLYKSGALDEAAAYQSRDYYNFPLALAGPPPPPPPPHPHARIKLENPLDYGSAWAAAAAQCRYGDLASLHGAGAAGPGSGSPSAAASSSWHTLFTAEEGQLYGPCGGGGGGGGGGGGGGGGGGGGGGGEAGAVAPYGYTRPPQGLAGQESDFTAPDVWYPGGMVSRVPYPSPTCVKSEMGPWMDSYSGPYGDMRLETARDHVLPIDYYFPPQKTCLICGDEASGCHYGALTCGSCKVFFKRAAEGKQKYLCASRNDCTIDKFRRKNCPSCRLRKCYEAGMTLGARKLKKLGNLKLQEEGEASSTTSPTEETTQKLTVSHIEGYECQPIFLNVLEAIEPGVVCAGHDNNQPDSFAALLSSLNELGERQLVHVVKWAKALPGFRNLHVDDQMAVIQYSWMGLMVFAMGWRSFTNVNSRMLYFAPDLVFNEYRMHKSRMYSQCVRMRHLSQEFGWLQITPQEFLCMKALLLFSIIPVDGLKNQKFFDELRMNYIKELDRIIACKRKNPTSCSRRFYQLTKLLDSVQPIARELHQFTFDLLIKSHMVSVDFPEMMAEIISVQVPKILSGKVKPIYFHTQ
Put plainly: Inhibition of AR transcriptional activity in human T98G cells assessed as reduction in AR mRNA expression at 25 nM incubated for 12 hrs by qRT-PCR analysis. Format: cell-based. The essentials: as §3

Data set [8] is described as follows: Toxicity in NCR nude mouse xenografted with human U87 cells assessed as change in body weight at 20 mg/kg, ip administered thrice weekly for 14 days. Format: organism-based. Particulars: in vivo, 336 h, time 14 day. The essentials: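 Male NCRNU nude mice, 5–6 weeks old, were given 5 × 10^6 U87 cells in 100 μL sterile PBS, injected subcutaneously into the left and right flanks. Dosing was 20 mg/kg in PBS, three times weekly for 14 days, with a DMSO vehicle group. Body weight was recorded three times weekly. Results are mean ± SD, n = 4 mice per group.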
Background: In xenograft studies the graft and the host belong to different species.

Data set [9] concerns Mus musculus. As to the kind of experiment: In vivo inhibition of HSP27 in human U87 cells xenografted in NCR nude mouse assessed as reduction in AR expression level in tumors at 20 mg/kg, po administered thrice weekly for 14 days by Western blot analysis. Format: functional, organism-based. Particulars: time 14.0 day. The method in brief: (§4)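 Tumors from U87 flank xenografts in male nude mice dosed at 20 mg/kg IP or orally three times weekly for 14 days. The two tumors of each mouse were pooled and homogenized in RIPA with protease inhibitors and PMSF. AR was then measured by western blot; n = 4.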

The test system of data set [10] is Mus musculus. As to the kind of experiment: In vivo inhibition of HSP27 in human U87 cells xenografted in NCR nude mouse assessed as reduction in AR expression level in tumors at 20 mg/kg, ip administered thrice weekly for 14 days by Western blot analysis. Format: functional, organism-based. Conditions: time 14.0 day. The essentials: as §4

Sequence of Heat shock protein beta-1 (Homo sapiens) (P04792 whole entry): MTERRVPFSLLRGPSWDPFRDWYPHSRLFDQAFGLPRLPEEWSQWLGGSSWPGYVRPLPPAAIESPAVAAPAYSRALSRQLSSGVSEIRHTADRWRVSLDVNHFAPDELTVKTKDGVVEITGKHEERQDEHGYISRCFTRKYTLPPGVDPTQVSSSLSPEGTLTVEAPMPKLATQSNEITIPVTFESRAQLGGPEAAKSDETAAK

For the compound `COc1ccc(C(=O)Nc2ccc(NS(C)(=O)=O)c(OCc3cc(OC)ccc3OC)c2)cc1`, the IC50 with T98G [1] is 2.01 nM; in the data set with A 172, 6.24 nM. Further, the Activity entry in [2], in data set [3] and in [8] was “Non-Toxic” throughout. Moreover, the inhibition entry in data set [4] was “inactive”. In addition, the inhibition entry in the data set filed under Bos taurus is “Dose-dependent effect”. The inhibition entry (in the data set with T98G [5]; in the data set with T98G [6]; in the data set on U-87MG ATCC; in data set [7]; in the data set with Mus musculus [9]; in the data set with Mus musculus [10]) was “Active” in each case.

What is called IC50 is the concentration at which inhibition is half-maximal.

The values are drawn from ChEMBL document CHEMBL4706680, “Small-Molecule HSP27 Inhibitor Abolishes Androgen Receptors in Glioblastoma” (J Med Chem, 2021).
